Assay results gathered from unrelated publications.
Compare with care: the assays were run in different laboratories.

The viability of `Nc1c2c(nc3c1C(c1ccc(Cl)c(Cl)c1)c1ccc(OCC(=O)c4ccc(Cl)cc4)cc1O3)CCCC2` (stereo not drawn) is reported as 71.6% (SH-SY5Y; cell growth or viability, MTT; 6.3 µM).
The half-life of `Cc1cc(C)nc(Nc2ncc(C(=O)NCCc3c(C)[nH]c4ccccc34)cn2)c1` is reported as 197 min (chemical stability; simulated intestinal fluid; 10 µM, pH 6.8).
`C[C@]12CC[C@H](n3ccnc3)CC1=CC[C@@H]1[C@@H]2CC[C@]2(C)C(n3cnc4ccccc43)=CC[C@@H]12.Cl.Cl` gave an AUC(0-t) of 1870 ng·h/mL (male CD-1 mouse, plasma; intravenous, 1 mg/kg).
The viability of `COc1ccc(S(=O)(=O)Oc2ccc3c(c2)Oc2nc4c(c(N)c2C3c2cccc(OC)c2)CCCC4)cc1` (stereo not drawn) is reported as 84.3% (SH-SY5Y; cell growth or viability, MTT; 1.6 µM).
For `COc1cc2c(cc1NC(=O)c1ccc(C(C)(C)C#N)cc1)CCCCC2`, the CC50 was 3.57 µM (NHDF; cell growth or viability, ATP luminescence; 24 h).
For `O=C(Nc1ccc(Cl)cc1)Nc1cccc(-c2cccc(N3CCCC3)n2)c1`, the half-life was 13.4 min (metabolic stability; rat, liver microsomes; pH 7.4).
`CCCCCCCCCCOc1cc2c(O)c(C(=O)OCC)cnc2cc1OCC` gave an IC50 of over 100 µM (CHO; cell growth or viability; 72 h).
For `CCC[C@@](N)(CO)CCc1ccc(OCCCCCC(C)C)cc1`, the AUC(0-t) was 0.227 µM·h (mouse, plasma; oral, 10 mg/kg).
For `C[C@]12CC[C@H](O)CC1=CC[C@@H]1[C@@H]2CC[C@]2(C)C(n3cnc4ccccc43)=CC[C@@H]12.Cl`, the AUC(0-t) was 26.1 ng·h/mL (mouse, plasma; oral, 10 mg/kg).
`CCCCCn1nc(C(=O)Nc2cccc3ccccc23)c2ccccc21` has a half-life of 1.61 min (metabolic stability; Sprague-Dawley rat, liver microsomes; 1 µM, pH 7.4).
The viability of `Nc1c2c(nc3c1C(c1cccc([N+](=O)[O-])c1)c1ccc(OS(=O)(=O)c4ccc(F)cc4)cc1O3)CCCC2` (stereo not drawn) is reported as 48.8% (SH-SY5Y; cell growth or viability, MTT; 25 µM).
For `COc1cc2c(cc1C(=O)Nc1ccc(C(C)(C)C#N)cc1)CCCCC2`, the CC50 was 94 µM (NHDF; cell growth or viability, ATP luminescence; 24 h).
